pIC50, pKd: −log10 of the molar value. Each block holds one compound with its values, some of them ahead of it.
Tests used:
BMPR2 kinase domain [1] = target: T1, BMPR2 kinase domain (Homo sapiens, UniProt Q13873); assay: Thermal shift assay; format: binding; conditions: 50 μM compound; BMPR2 alone Tm 52.1 °C
T1 sequence (Q13873 188-517): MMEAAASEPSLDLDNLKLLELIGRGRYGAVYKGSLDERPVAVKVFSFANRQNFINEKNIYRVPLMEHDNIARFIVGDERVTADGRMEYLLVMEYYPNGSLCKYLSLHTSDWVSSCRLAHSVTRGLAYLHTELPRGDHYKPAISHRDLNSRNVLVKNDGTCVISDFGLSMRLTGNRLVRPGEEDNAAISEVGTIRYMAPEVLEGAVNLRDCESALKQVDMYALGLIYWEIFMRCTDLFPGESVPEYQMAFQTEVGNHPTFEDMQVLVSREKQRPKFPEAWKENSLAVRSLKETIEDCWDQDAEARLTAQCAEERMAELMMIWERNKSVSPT
Outline: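 Purified BMPR2 kinase domain (1 μg) in 50 mM Tris–HCl pH 7.5, 150 mM NaCl with 50 μM test compound and 5× SYPRO Orange. Heated 20 to 95 °C, fluorescence read every 10 s. Tm taken from the unfolding curve; three technical replicates averaged.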

ACVRL1 (ALK1) = ACVRL1 (ALK1) (Homo sapiens, UniProt P37023); assay: ThermoFisher SelectScreen LanthaScreen assay; format: binding; conditions: ALK1, text
ACVR1 (ALK2) = target: T2, ACVR1 (ALK2) (Homo sapiens, UniProt Q04771); assay: ThermoFisher SelectScreen LanthaScreen assay; format: binding; conditions: ALK2, text
T2 sequence (Q04771 21-509): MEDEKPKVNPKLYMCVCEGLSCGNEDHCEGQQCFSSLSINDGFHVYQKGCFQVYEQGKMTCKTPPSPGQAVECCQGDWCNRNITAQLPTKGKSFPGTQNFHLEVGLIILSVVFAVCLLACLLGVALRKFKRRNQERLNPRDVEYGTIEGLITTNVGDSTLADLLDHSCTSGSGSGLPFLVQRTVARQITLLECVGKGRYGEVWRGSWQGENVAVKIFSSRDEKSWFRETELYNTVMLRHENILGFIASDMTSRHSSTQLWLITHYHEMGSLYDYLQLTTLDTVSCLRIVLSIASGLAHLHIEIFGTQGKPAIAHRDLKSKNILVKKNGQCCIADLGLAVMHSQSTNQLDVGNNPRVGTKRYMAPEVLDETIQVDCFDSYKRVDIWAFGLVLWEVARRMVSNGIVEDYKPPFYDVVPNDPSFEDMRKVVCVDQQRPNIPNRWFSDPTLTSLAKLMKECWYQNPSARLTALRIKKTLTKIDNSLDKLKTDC

BMPR1A (ALK3) = BMPR1A (ALK3) (Homo sapiens, UniProt P36894); assay: ThermoFisher SelectScreen LanthaScreen assay; format: binding
ACVR1B (ALK4) = target: T3, ACVR1B (ALK4) (Homo sapiens, UniProt P36896); assay: ThermoFisher SelectScreen Z’-LYTE assay; format: biochemical; conditions: N/A = not active
T3 sequence (P36896 24-505): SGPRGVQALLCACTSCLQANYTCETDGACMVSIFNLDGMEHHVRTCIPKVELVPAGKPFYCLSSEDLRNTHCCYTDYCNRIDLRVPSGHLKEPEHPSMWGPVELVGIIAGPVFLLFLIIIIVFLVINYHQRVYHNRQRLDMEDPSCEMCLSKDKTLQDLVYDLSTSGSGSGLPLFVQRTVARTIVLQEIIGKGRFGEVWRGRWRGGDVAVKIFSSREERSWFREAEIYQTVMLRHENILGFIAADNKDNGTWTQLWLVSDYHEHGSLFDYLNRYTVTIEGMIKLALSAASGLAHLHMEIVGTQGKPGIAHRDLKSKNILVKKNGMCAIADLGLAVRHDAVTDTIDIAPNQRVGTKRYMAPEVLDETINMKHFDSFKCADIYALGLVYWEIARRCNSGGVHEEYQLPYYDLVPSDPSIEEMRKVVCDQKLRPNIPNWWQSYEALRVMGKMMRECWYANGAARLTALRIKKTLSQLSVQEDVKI

TGFBR1 (ALK5) = target: T4, TGFBR1 (ALK5) (Homo sapiens, UniProt P36897); assay: ThermoFisher SelectScreen LanthaScreen assay; format: binding
T4 sequence (P36897 34-503): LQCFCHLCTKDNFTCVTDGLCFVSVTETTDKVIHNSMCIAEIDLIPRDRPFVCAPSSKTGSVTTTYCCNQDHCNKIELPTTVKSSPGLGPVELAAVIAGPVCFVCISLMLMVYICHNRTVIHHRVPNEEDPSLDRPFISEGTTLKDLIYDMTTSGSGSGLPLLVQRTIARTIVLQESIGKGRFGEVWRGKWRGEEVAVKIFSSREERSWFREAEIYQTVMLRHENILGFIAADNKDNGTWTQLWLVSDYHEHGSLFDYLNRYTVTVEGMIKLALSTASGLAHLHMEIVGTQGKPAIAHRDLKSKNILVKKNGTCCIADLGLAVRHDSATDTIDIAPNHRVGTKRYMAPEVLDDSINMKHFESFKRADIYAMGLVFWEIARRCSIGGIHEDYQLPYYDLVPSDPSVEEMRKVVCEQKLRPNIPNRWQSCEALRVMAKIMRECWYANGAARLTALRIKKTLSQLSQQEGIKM

BMPR1B (ALK6) = BMPR1B (ALK6) (Homo sapiens, UniProt O00238); assay: ThermoFisher SelectScreen LanthaScreen assay; format: binding
TGFBR2 = TGFBR2 (Homo sapiens, UniProt P37173); assay: ThermoFisher SelectScreen LanthaScreen assay; format: binding
ACVR2A = ACVR2A (Homo sapiens, UniProt P27037); assay: ThermoFisher SelectScreen LanthaScreen assay; format: binding; conditions: N/A = not active
Outline: (§1)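 Outsourced kinase profiling in TR-FRET binding format, measuring displacement of a tight-binding tracer from the kinase by test compound. IC50 reported.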

ACVR2B = ACVR2B (Homo sapiens, UniProt Q13705); assay: ThermoFisher SelectScreen LanthaScreen assay; format: binding; conditions: N/A = not active
Outline: as §1

BMPR2 kinase domain [2] = target: T1, BMPR2 kinase domain; assay: BMPR2 Kinase-Glo kinase inhibition assay; format: biochemical; conditions: for fold loss of BMPR2 potency: compared to parent CDD-1115 (CDD-1280: relative to CDD-1281)
Outline: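 Recombinant human BMPR2 kinase domain (aa188-517, C-terminal His-tag) expressed in E. coli and purified by affinity, anion-exchange and size-exclusion chromatography. Substrate-free ATPase end-point assay: 10 μM ATP, 0.02% Tween-20, kinase buffer, 30 min at 30 °C. Enzyme level optimized for linear initial velocity. Leftover ATP read by luciferase luminescence, with no-kinase controls. Kiapp from modified Morrison equation fit to normalized fractional activity, no inhibition mode assumed.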

[3] = system: pSMAD1/5 in human umbilical vein endothelial cells (HUVECs); assay: pSMAD1/5 Western blot, BMP9-stimulated HUVECs; format: cell-based; conditions: 25 μM, 30 min pretreatment, 0.5 ng/mL BMP9 15 min
Outline: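 HUVECs, about 3 × 10^5 per well, starved overnight in Kaighn's F-12 with 0.5% FBS and 30 μg/mL endothelial cell growth supplement. Pretreated with inhibitors for 30 min, then given 0.5 ng/mL BMP9 for 15 min. Lysed with protease and phosphatase inhibitors. SDS-PAGE immunoblot for pSMAD1/5, SMAD1, SMAD5 and GAPDH, with densitometry. n = 3 biological replicates; one-way ANOVA with Tukey post hoc test.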

WNK1 = WNK1 (Homo sapiens, UniProt Q9H4A3); assay: ThermoFisher Kd Elect screening; format: binding
WNK2 = WNK2 (Homo sapiens, UniProt Q9Y3S1); assay: ThermoFisher Kd Elect screening; format: binding
WNK2, sequence (Q9Y3S1 whole entry): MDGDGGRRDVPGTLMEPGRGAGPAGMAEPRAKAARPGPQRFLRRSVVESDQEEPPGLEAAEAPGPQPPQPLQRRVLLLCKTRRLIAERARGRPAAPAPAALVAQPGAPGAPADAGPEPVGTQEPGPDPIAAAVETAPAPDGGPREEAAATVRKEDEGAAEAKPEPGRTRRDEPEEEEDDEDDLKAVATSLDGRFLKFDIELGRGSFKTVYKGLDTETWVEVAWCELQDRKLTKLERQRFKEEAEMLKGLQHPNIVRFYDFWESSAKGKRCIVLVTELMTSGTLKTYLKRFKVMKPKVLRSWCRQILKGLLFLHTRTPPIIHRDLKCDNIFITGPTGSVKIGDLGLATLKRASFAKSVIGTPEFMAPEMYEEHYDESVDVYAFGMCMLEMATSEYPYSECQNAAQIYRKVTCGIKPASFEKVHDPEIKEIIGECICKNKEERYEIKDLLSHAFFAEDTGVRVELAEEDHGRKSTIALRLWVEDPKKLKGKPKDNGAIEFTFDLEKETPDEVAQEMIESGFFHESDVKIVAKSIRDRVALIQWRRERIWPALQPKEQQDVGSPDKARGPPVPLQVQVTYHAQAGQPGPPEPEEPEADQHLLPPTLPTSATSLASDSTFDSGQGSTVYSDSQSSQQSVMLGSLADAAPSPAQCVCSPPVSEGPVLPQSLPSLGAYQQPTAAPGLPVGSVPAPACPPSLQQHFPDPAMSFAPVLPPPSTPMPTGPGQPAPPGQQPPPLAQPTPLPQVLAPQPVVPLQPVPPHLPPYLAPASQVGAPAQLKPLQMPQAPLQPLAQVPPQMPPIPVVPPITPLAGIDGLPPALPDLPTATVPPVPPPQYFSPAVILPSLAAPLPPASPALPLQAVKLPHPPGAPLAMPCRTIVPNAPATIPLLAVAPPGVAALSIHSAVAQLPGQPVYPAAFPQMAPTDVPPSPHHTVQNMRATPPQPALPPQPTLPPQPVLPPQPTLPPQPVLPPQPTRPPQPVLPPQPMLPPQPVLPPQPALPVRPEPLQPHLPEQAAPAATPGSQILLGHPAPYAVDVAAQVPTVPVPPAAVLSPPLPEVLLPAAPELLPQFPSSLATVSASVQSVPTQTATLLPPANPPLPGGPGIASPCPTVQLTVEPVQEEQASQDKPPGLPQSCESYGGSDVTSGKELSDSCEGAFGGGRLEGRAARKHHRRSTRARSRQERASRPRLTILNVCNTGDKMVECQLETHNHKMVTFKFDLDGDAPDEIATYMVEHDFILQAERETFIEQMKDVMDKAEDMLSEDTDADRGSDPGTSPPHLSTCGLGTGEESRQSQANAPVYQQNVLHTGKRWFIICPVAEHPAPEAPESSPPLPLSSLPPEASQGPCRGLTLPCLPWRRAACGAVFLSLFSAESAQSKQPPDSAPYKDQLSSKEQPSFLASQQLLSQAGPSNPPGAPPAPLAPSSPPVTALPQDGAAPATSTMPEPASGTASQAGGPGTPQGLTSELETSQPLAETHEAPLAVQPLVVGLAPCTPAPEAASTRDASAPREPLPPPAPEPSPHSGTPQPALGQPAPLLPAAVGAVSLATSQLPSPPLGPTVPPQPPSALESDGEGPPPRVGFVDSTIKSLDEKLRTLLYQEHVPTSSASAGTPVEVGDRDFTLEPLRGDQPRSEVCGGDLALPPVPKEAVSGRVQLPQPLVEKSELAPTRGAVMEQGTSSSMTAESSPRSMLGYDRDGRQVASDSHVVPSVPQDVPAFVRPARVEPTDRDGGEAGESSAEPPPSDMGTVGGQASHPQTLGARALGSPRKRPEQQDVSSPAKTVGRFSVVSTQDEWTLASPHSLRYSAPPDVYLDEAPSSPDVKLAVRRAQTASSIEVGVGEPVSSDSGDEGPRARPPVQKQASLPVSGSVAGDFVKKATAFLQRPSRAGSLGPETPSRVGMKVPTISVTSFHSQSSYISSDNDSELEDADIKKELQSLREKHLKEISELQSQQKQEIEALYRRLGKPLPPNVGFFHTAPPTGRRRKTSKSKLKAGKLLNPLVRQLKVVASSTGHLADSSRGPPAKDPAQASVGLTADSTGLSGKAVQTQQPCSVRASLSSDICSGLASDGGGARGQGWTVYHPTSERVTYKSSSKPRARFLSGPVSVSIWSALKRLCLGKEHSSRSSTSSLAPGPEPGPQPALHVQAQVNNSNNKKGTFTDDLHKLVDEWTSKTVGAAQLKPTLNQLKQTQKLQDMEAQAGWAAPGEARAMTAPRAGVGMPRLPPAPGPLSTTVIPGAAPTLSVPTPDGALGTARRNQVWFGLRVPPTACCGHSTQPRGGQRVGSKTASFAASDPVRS

TGFBR2, sequence (P37173 23-567): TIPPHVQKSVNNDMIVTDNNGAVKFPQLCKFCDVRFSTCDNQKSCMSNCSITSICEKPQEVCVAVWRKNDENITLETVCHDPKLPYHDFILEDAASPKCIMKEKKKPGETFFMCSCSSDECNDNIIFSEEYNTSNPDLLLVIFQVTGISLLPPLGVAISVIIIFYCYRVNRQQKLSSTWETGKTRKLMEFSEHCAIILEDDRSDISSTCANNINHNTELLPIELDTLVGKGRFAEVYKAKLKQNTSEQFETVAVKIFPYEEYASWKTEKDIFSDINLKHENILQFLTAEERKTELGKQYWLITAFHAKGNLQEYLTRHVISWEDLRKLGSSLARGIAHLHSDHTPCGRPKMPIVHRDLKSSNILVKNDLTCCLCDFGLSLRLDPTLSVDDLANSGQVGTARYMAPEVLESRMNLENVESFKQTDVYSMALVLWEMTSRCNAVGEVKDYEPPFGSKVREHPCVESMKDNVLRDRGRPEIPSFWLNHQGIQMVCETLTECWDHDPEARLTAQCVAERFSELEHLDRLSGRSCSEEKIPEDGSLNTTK
BMPR1B (ALK6), sequence (O00238 14-502): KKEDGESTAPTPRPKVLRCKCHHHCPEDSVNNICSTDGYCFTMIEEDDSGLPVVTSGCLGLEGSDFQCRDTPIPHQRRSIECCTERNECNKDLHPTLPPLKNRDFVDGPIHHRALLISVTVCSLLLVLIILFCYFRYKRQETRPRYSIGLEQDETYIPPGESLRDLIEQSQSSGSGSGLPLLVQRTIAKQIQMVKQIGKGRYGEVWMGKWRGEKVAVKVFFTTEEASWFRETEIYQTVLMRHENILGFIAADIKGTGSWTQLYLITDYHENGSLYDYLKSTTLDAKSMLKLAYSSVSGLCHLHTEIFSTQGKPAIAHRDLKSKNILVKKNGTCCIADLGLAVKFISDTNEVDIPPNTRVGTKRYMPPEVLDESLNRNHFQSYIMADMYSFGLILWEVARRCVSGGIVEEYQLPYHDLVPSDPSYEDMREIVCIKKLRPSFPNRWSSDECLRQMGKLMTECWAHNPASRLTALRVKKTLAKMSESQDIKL
BMPR1A (ALK3), sequence (P36894 24-532): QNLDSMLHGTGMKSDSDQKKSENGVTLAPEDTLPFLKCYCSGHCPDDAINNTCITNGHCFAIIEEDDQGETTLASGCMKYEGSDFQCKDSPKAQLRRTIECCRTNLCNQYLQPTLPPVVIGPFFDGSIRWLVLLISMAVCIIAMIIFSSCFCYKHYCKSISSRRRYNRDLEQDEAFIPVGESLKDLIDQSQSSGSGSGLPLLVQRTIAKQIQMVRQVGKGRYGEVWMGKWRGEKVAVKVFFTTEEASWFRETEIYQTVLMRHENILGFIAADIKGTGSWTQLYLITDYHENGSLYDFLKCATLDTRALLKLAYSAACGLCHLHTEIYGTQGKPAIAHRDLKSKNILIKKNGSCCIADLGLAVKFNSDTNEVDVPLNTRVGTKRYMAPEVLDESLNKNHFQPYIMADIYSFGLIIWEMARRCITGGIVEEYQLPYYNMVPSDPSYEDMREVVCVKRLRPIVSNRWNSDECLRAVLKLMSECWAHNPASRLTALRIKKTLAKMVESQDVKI
ACVRL1 (ALK1), sequence (P37023 22-503): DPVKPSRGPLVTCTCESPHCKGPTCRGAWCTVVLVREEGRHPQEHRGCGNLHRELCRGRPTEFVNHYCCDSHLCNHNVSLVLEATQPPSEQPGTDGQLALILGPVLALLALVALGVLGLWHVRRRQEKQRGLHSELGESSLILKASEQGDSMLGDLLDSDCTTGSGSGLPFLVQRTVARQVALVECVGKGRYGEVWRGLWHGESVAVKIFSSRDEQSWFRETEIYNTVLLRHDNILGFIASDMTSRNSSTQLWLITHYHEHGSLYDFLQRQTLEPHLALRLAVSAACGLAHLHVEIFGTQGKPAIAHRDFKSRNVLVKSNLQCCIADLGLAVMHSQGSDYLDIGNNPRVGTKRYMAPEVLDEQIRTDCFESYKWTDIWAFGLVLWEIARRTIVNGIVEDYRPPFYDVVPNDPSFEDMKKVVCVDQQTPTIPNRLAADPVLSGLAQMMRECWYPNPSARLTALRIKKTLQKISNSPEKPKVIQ
ACVR2B, sequence (Q13705 19-512): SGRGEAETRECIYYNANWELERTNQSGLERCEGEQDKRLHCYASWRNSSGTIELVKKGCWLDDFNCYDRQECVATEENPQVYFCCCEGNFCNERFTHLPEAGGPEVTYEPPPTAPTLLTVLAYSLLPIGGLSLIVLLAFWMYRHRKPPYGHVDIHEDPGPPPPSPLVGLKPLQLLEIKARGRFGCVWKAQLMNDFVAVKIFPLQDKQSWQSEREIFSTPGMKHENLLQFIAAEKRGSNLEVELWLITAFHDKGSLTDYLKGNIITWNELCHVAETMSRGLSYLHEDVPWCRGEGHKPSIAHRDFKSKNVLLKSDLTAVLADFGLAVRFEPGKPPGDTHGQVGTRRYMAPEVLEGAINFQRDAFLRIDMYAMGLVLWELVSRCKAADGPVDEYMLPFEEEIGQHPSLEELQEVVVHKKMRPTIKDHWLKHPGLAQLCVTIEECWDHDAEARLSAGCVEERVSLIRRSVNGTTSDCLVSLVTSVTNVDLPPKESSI

SMILES: CNC(=O)[C@@H]1CC[C@@H](n2c(-c3ccc4cnccc4c3)nc3ccc(C(=O)NCc4cccc(C(N)=O)c4)cc32)C1 [CDD-1115, N-(3-Carbamoylbenzyl)-2-(isoquinolin-6-yl)-1-((1R,3R)-3-(methylcarbamoyl)cyclopentyl)-1H-benzo[d]imidazole-6-carboxamide]
melting temperature (Tm) (BMPR2 kinase domain [1]): 67.8 °C | selectivity over BMPR2 (ACVRL1 (ALK1)): > 100 fold | selectivity over BMPR2 (ACVR1 (ALK2)): > 100 fold | selectivity over BMPR2 (BMPR1A (ALK3); ALK3, text): > 555 fold | selectivity (BMPR1A (ALK3); ALK3 vs BMPR2): >555× | IC50 (ACVR1B (ALK4)): inactive | selectivity over BMPR2 (TGFBR1 (ALK5); ALK5, text): > 555 fold | selectivity (TGFBR1 (ALK5); ALK5 vs BMPR2): >555× | selectivity over BMPR2 (BMPR1B (ALK6); ALK6, text): > 555 fold | selectivity (BMPR1B (ALK6); ALK6 vs BMPR2): >555× | pIC50 (TGFBR2): < 6.00 | selectivity over BMPR2 (TGFBR2; TGFBR2, text): > 555 fold | selectivity (TGFBR2; TGFBR2 vs BMPR2): >555× | IC50 (ACVR2A): inactive | IC50 (ACVR2B): inactive

SMILES: COc1cnc(Nc2cccc(S(N)(=O)=O)c2)nc1N1CCN(c2ccccc2)CC1 [CDD-1496, 3-((5-Methoxy-4-(4-phenylpiperazin-1-yl)pyrimidin-2-yl)amino)benzenesulfonamide]
fold drop in BMPR2 potency (BMPR2 kinase domain [2]; compared to parent CDD-1431): 2 fold | phosphorylation of SMAD1/5 (pSMAD1/5) [3]: significantly decreased

SMILES: COc1cnc(Nc2cccc(S(N)(=O)=O)c2)nc1N1CCNCC1 [CDD-1497, 3-((5-Methoxy-4-(piperazin-1-yl)pyrimidin-2-yl)amino)benzenesulfonamide]
fold drop in BMPR2 potency (BMPR2 kinase domain [2]; compared to parent CDD-1431): 12 fold

SMILES: COc1cnc(Nc2cccc(S(N)(=O)=O)c2)nc1N1CCN(c2ccccc2)C(=O)C1 [CDD-1653, 3-((5-Methoxy-4-(3-oxo-4-phenylpiperazin-1-yl)pyrimidin-2-yl)amino)benzenesulfonamide]
phosphorylation of SMAD1/5 (pSMAD1/5) [3]: significantly decreased | pKd (WNK1): < 5.52 | pKd (WNK2): < 5.52

SMILES: CCOc1cnc(Nc2cccc(S(N)(=O)=O)c2)nc1N1CCN(c2ccccc2)C(=O)C1 [CDD-1703, 3-((5-Ethoxy-4-(3-oxo-4-phenylpiperazin-1-yl)pyrimidin-2-yl)amino)benzenesulfonamide]
fold improved BMPR2 potency (BMPR2 kinase domain [2]; compared to parent CDD-1431): 4 fold

Other lines, results leading:

fold loss of BMPR2 potency (BMPR2 kinase domain [2]): 2.7 fold
SMILES: Cn1c(-c2ccc3cnccc3c2)nc2ccc(C(=O)NCc3cccc(C(N)=O)c3)cc21 [CDD-1280, N-(3-Carbamoylbenzyl)-2-(isoquinolin-6-yl)-1-methyl-1H-benzo[d]imidazole-6-carboxamide]

fold loss of BMPR2 potency (BMPR2 kinase domain [2]): complete loss of potency
SMILES: CNC(=O)c1ccc2nc(-c3ccc4cnccc4c3)n([C@@H]3CC[C@@H](C(=O)NC)C3)c2c1 [CDD-1282, 2-(Isoquinolin-6-yl)-N-methyl-1-((1R,3R)-3-(methylcarbamoyl)cyclopentyl)-1H-benzo[d]imidazole-6-carboxamide]

fold loss of BMPR2 potency (BMPR2 kinase domain [2]): 6.2 fold
SMILES: CNC(=O)[C@@H]1CC[C@@H](n2c(-c3ccc4cnccc4c3)nc3ccc(C(=O)NCc4ccccc4)cc32)C1 [CDD-1283, N-Benzyl-2-(isoquinolin-6-yl)-1-((1R,3R)-3-(methylcarbamoyl)cyclopentyl)-1H-benzo[d]imidazole-6-carboxamide]

fold loss of BMPR2 potency (BMPR2 kinase domain [2]): 160 fold
SMILES: CNC(=O)[C@@H]1CC[C@@H](n2c(-c3cccc(Cl)c3)nc3ccc(C(=O)NCc4cccc(C(N)=O)c4)cc32)C1 [CDD-1284, N-(3-Carbamoylbenzyl)-2-(3-chlorophenyl)-1-((1R,3R)-3-(methylcarbamoyl)cyclopentyl)-1H-benzo[d]imidazole-6-carboxamide]

fold loss of BMPR2 potency (BMPR2 kinase domain [2]): 160 fold
SMILES: CNC(=O)[C@@H]1CC[C@@H](n2c(-c3cc(Cl)cc(Cl)c3)nc3ccc(C(=O)NCc4cccc(C(N)=O)c4)cc32)C1 [CDD-1285, N-(3-Carbamoylbenzyl)-2-(3,5-dichlorophenyl)-1-((1R,3R)-3-(methylcarba-moyl)cyclopentyl)-1H-benzo[d]imidazole-6-carboxamide]

melting temperature (Tm) (BMPR2 kinase domain [1]): 66.0 °C
SMILES: CNC(=O)CCc1ccc(C(=O)NCc2cccc(N3CCN(c4nc(Nc5cccc(S(N)(=O)=O)c5)ncc4OC)CC3)c2)cc1 [CDD-1431, N-(3-(4-(5-Methoxy-2-((3-sulfamoylphenyl)amino)pyrimidin-4-yl)piperazin-1-yl)benzyl)-4-(3-(methylamino)-3-oxopropyl)benzamide]

From PMC9924264 (Journal of Medicinal Chemistry, 2023)
